The record followed here is ChEMBL document CHEMBL1122459, “4-(Diphenylmethyl)-1-[(imino)methyl]piperidines as gastric antisecretory agents” (J Med Chem, 1983).

The subject of assay [1] is Rattus norvegicus. As to the kind of experiment: Antisecretory activity against acute gastric fistula(AGF) in rat when administered perorally. The format is functional. Particulars: Stomach, po. Summed up:
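Female Sprague-Dawley rats, 120-160 g, fasted ≥18 h; drug or vehicle (0.5% methocel) po 1 h before surgery. Under ether, fundic fistula tube inserted; first 30-min sample discarded, then two 1-h collections. Volume measured, aliquot titrated to pH 7 with 0.01 N NaOH for total acid output. ED50 = dose for 50% inhibition vs controls, least-squares regression; ≥5 rats/group, ≥3 doses.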

Assay [2] has as its system Rattus norvegicus. As to the kind of experiment: Anticholinergic activity against carbachol induced gastric emptying(GE) in rat when administered perorally. The format is functional. Particulars: Stomach, po. Summed up:
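Ten 1-mm polystyrene beads placed in stomach by tube 30 min later; carbachol 80 mcg/kg sc at 1 h post-dose; killed 15 min after. Beads left in stomach counted. ED50 = dose giving 50% inhibition of emptying vs controls, by least-squares regression; ≥5 rats/group, ≥3 dose groups.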

Assay [3] in a line: Ratio between gastric emptying(GE) and acute gastric fistula(AGF). The format is functional, Stomach.
The target of assay [4] is Muscarinic acetylcholine receptor. As to the kind of experiment: Displacement of [3H]- quinuclidinyl benzilate from rat brain Muscarinic acetylcholine receptor.
Assay [5] is filed under the species Rattus norvegicus. As to the kind of experiment: Relative potency against atropine. The format is functional.
The species entered for assay [6] is Rattus norvegicus. As to the kind of experiment: animal or person. Particulars: Stomach, po.
Assay [7] has as its system Rattus norvegicus. As to the kind of experiment: Anticholinergic activity against carbachol-induced gastric emptying (GE) in rat when administered perorally. To be noted: Stomach, po.

The term ED50 denotes the midpoint of the dose-response relation. For `CCCCCCCCC/N=C/N1CCC(C(c2ccccc2)c2ccccc2)CC1.O=C(O)/C=C/C(=O)O`, the median effective dose (ED50) in assay [1] is 10.8 mg/kg; in assay [2], 40.4 mg/kg. In addition, in assay [3], the Ratio is listed as 3.74. For the same molecule, in assay [4], the I50 is recorded as more than 10000 nM.

For the molecule `CCCCCCCC/N=C/N1CCC(C(c2ccccc2)c2ccccc2)CC1.O=C(O)/C=C/C(=O)O`, the 50% effective dose (ED50) in assay [1] came to 10.9 mg/kg; in assay [2], 176 mg/kg. Also, the Ratio in assay [3] worked out at 16.15. Also, the I50 in assay [4] turned out to be 8600 nM. For the same molecule, the “Relative Potency” value in assay [5] amounted to 0.04.

As to `C=CC/N=C/N1CCC(C(c2ccccc2)c2ccccc2)CC1`, the 50% effective dose (ED50) in assay [1] is 10.4 mg/kg; in assay [2], 13.2 mg/kg. For the same molecule, in assay [3], the Ratio is 1.27. This molecule yielded an I50 in assay [4] of 490 nM. Also, the “Relative Potency” value in assay [5] stood at 0.51.

With `Cl.N=CN1CCC(C(c2ccccc2)c2ccccc2)CC1`, the ED50 in assay [1] amounted to 0.34 mg/kg; in assay [2], 0.86 mg/kg. The Ratio in assay [3] came to 2.53. Further, the I50 in assay [4] is reported as 3 nM. Further, in assay [5], the “Relative Potency” value amounted to 81.7.

Consider `CCCC/N=C/N1CCC(C(c2ccccc2)c2ccccc2)CC1.O=C(O)/C=C/C(=O)O`, for which the figures for the ED50 in assay [1] and in assay [2] were 7.6 mg/kg and 10.3 mg/kg, respectively. The Ratio in assay [3] is on record as 1.36. In addition, the I50 in assay [4] was determined as 1600 nM. Also, in assay [5], the “Relative Potency” value came out at 0.15.

`CCCCCC/N=C/N1CCC(C(c2ccccc2)c2ccccc2)CC1.O=C(O)/C=C/C(=O)O`: the results for the ED50 in assay [1] and in assay [2] were 8.34 mg/kg and 15 mg/kg, respectively. Moreover, the Ratio in assay [3] was 1.8. Also, the I50 in assay [4] worked out at 1900 nM. Further, the “Relative Potency” value in assay [5] worked out at 0.13.

With `CN1[C@@H]2CC[C@H]1C[C@@H](OC(=O)C(CO)c1ccccc1)C2` (stereo partly drawn) [ATROPINE], the ED50 worked out at 0.64 mg/kg in assay [1] and 0.35 mg/kg in assay [2].

`CCCCCCC/N=C/N1CCC(C(c2ccccc2)c2ccccc2)CC1.O=C(O)/C=C/C(=O)O`: the ED50 in assay [1] worked out at 11.5 mg/kg; in assay [2], 33.4 mg/kg. Besides, the Ratio in assay [3] amounted to 2.9. The same molecule gave an I50 in assay [4] of 3300 nM. Also, the “Relative Potency” value in assay [5] was 0.08.

As to `CC(C)/N=C/N1CCC(C(c2ccccc2)c2ccccc2)CC1.O=C(O)/C=C/C(=O)O`, the ED50 turned out to be 8.6 mg/kg in assay [1] and 15.1 mg/kg in assay [2]. In addition, in assay [3], the Ratio amounted to 1.76. For the same molecule, the I50 in assay [4] amounted to 1600 nM. Further, the “Relative Potency” value in assay [5] is recorded as 0.15.

On to `C#CC/N=C/N1CCC(C(c2ccccc2)c2ccccc2)CC1.Cl`, for which the ED50 was 5.4 mg/kg in assay [1] and 8 mg/kg in assay [2]. In assay [3], the Ratio amounted to 1.48. The I50 in assay [4] is 1300 nM. Further, the “Relative Potency” value in assay [5] is listed as 0.19.

For the molecule `CN/C(=N\CCSCc1nc[nH]c1C)NC#N` [CIMETIDINE], the ED50 in assay [6] was 7.6 mg/kg; in assay [7], 160 mg/kg.

Consider `CCCCCCCCCC/N=C/N1CCC(C(c2ccccc2)c2ccccc2)CC1`, for which the ED50 was determined as 7.8 mg/kg in assay [1] and 43.1 mg/kg in assay [2]. The Ratio in assay [3] stood at 5.52. This molecule also yielded an I50 in assay [4] of 3800 nM. In addition, the “Relative Potency” value in assay [5] amounted to 0.06.

`CCC(=N)N1CCC(C(c2ccccc2)c2ccccc2)CC1`: the ED50 in assay [1] was found to be 54.5 mg/kg; in assay [2] it was 20 mg/kg. The Ratio in assay [3] worked out at 0.37. The I50 in assay [4] was determined as 70 nM. Moreover, the “Relative Potency” value in assay [5] is 3.61.
